ChEMBL document CHEMBL5244263, “Studies on fragment-based design of allosteric inhibitors of human factor XIa” (Bioorg Med Chem, 2020)
Calls of active or inactive are those of the source. The rule behind the calls is not given here.

Tests used:
Coagulation factor XI [1] = molecular target: T1, Coagulation factor XI (Homo sapiens, UniProt P03951); experiment: Inhibition of human FXIa using S-2366 as chromogenic substrate preincubated with enzyme for 10 mins followed by substrate addition by spectrophotometric analysis relative to control; set-up: concentration or dose not given beside the values
T1 sequence (P03951 19-387 limits assumed): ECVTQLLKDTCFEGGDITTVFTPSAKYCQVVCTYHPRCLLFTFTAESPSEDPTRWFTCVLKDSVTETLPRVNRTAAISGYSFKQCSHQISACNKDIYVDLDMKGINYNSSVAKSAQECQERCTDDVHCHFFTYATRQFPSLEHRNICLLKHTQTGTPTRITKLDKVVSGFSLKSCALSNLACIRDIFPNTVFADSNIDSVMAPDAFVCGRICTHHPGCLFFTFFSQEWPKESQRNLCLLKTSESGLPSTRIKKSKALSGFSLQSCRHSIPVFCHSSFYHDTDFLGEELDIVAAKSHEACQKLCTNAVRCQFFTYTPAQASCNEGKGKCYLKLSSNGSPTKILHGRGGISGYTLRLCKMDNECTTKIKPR
T1 sequence (P03951 388-625 limits assumed): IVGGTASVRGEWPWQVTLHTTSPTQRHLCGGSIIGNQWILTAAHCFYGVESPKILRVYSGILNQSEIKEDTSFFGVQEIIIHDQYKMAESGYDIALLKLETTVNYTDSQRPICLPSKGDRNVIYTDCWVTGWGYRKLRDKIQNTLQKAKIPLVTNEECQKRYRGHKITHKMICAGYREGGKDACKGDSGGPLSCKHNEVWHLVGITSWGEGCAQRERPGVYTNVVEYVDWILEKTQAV
In short: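 hFXIa (0.765 nM final) preincubated with inhibitor or reference solution for 10 min at 37 °C in pH 7.4 buffer (50 mM Tris-HCl, 150 mM NaCl, 0.1% PEG8000, 0.02% Tween80). S-2366 (345 μM final) then added, and residual activity read on a microplate reader.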

Homo sapiens [2] = species: Homo sapiens; experiment: Selectivity for inhibition of human FXIa over FVIIa (unknown origin)
[3] = molecular target: Prothrombin (Homo sapiens) (UniProt P00734); experiment: Inhibition of human thrombin at 500 uM by chromogenic substrate hydrolysis assay
[4] = molecular target: Coagulation factor IX (Homo sapiens) (UniProt P00740); experiment: Inhibition of human FIXa at 500 uM by chromogenic substrate hydrolysis assay
Coagulation factor IX (Homo sapiens), sequence (P00740 47-191 limits assumed): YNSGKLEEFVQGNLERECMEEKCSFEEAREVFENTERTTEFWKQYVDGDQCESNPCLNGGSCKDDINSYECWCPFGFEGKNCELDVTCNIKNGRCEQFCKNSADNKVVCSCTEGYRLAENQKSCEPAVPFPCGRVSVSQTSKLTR
Coagulation factor IX (Homo sapiens), sequence (P00740 227-461 limits assumed): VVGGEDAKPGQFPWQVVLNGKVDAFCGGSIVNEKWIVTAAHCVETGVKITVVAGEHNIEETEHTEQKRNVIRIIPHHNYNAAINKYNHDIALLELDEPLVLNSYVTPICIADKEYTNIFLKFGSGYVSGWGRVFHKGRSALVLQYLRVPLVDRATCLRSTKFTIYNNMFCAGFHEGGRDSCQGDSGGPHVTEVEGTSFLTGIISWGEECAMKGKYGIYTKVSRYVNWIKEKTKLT

Homo sapiens [5] = species: Homo sapiens; experiment: Selectivity for inhibition of human FXIa over human thrombin
Coagulation factor XI [6] = molecular target: T1, Coagulation factor XI; experiment: Inhibition of human FXIa using S-2366 as chromogenic substrate preincubated with enzyme for 10 mins followed by substrate addition by spectrophotometric analysis
[7] = Selectivity for inhibition of human FXIa over bovine alpha-chymotrypsin
Homo sapiens [8] = species: Homo sapiens; experiment: Selectivity for inhibition of human FXIa over human FIXa
[9] = molecular target: T2, Coagulation factor VII (Homo sapiens) (UniProt P08709); experiment: Inhibition of FVIIa (unknown origin) at 500 uM by chromogenic substrate hydrolysis assay
T2 sequence (whole entry): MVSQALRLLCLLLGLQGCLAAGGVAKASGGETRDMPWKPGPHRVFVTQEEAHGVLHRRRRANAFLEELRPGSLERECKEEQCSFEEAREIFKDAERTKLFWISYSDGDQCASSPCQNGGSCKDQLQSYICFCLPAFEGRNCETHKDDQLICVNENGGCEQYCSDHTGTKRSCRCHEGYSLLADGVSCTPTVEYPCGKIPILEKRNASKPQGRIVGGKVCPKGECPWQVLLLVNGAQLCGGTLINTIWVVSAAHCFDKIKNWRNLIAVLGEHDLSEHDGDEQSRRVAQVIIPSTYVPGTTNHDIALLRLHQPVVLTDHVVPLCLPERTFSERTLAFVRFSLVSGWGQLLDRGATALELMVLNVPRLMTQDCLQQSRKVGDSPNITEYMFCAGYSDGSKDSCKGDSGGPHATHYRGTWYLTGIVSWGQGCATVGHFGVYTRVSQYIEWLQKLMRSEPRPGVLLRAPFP

Bos taurus = species: Bos taurus; experiment: Inhibition of bovine trypsin using S-2222 as chromogenic substrate at 500 uM by chromogenic substrate hydrolysis assay
Homo sapiens [10] = species: Homo sapiens; experiment: Selectivity for inhibition of human FXIa over Kallikrein in human plasma; type: cell-free
[11] = Selectivity for inhibition of human FXIa over bovine trypsin
[12] = molecular target: Plasma kallikrein (Homo sapiens) (UniProt P03952); experiment: Inhibition of Kallikrein in human plasma at 500 uM by chromogenic substrate hydrolysis assay; type: cell-free
Plasma kallikrein (Homo sapiens), sequence (P03952 20-390 limits assumed): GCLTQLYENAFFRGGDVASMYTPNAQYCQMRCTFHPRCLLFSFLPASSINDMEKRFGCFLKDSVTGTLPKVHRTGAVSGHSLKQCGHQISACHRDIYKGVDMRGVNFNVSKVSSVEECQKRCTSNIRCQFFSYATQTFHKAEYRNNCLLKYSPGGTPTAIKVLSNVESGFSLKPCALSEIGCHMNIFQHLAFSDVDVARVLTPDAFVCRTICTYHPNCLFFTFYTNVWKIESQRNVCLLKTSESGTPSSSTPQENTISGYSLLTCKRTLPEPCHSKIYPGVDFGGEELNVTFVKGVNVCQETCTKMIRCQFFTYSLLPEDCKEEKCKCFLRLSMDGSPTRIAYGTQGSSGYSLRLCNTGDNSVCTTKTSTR
Plasma kallikrein (Homo sapiens), sequence (P03952 391-638 limits assumed): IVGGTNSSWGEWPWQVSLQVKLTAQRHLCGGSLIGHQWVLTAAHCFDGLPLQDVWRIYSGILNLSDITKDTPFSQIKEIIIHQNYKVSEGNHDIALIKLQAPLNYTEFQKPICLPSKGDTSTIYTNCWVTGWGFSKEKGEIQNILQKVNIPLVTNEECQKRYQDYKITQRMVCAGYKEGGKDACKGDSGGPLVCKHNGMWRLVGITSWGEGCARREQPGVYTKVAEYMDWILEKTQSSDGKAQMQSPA

Homo sapiens [13] = species: Homo sapiens; experiment: Selectivity for inhibition of human FXIa over human FXa
[14] = molecular target: Coagulation factor X (Homo sapiens) (UniProt P00742); experiment: Inhibition of human FXa using methoxycarbonyl-D-cyclohexylglycyl-Gly-Arg-p-nitroanilide as substrate at 500 uM by chromogenic substrate hydrolysis assay
Coagulation factor X (Homo sapiens), sequence (P00742 41-179 limits assumed): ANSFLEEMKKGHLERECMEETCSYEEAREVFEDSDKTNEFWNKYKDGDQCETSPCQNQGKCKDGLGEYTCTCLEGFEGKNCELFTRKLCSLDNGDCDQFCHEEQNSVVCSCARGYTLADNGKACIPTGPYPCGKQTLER
Coagulation factor X (Homo sapiens), sequence (P00742 235-488 limits assumed): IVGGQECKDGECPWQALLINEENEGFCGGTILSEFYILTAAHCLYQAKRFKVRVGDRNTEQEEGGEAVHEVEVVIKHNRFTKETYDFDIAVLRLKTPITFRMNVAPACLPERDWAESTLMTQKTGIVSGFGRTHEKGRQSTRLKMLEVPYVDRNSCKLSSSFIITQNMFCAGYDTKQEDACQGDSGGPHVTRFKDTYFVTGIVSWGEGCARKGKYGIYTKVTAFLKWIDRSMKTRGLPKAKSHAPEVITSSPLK

[15] = molecular target: Chymotrypsinogen A (Bos taurus) (UniProt P00766); experiment: Inhibition of bovine alpha-chymotrypsin at 500 uM by chromogenic substrate hydrolysis assay

SMILES | inhibition (Coagulation factor XI [1]) [%] | Selectivity ratio (Homo sapiens [2]) | inhibition [3] | inhibition [4] | Selectivity ratio (Homo sapiens [5]) | IC50 (Coagulation factor XI [6]) [µM] | Selectivity ratio [7] | Selectivity ratio (Homo sapiens [8]) | inhibition [9] | inhibition (Bos taurus) | Selectivity ratio (Homo sapiens [10]) | Selectivity ratio [11] | inhibition [12] | Selectivity ratio (Homo sapiens [13]) | inhibition [14] | inhibition [15]
O=c1c2ccccc2nc(-c2ccc(OS(=O)(=O)O)cc2)n1CCCCCCCCn1cc(Cn2c(-c3ccc(OS(=O)(=O)O)cc3)nc3ccccc3c2=O)nn1 | 100 | > 63 | inactive | inactive | > 63 | 39 | > 63 | > 63 | inactive | inactive | > 63 | > 63 | inactive | > 63 | inactive | inactive
O=c1c2ccccc2nc(-c2ccc(OS(=O)(=O)O)cc2)n1CCCCCCCCCCCCn1cc(Cn2c(-c3ccc(OS(=O)(=O)O)cc3)nc3ccccc3c2=O)nn1 | 112 | > 63 | inactive | inactive | > 63 | 35 | > 63 | > 63 | inactive | inactive | > 63 | > 63 | inactive | > 63 | inactive | inactive
O=c1c2ccccc2nc(-c2ccc(OS(=O)(=O)O)cc2)n1Cc1cccc(Cn2c(-c3ccc(OS(=O)(=O)O)cc3)nc3ccccc3c2=O)c1 | 96 | > 63 | inactive | inactive | > 63 | 76 | > 63 | > 63 | inactive | inactive | > 63 | > 63 | inactive | > 63 | inactive | inactive
O=c1c2ccccc2nc(-c2ccc(OS(=O)(=O)O)cc2)n1CCCCCCCn1cc(Cn2c(-c3ccc(OS(=O)(=O)O)cc3)nc3ccccc3c2=O)nn1 | 103 | > 63 | inactive | inactive | > 63 | 51 | > 63 | > 63 | inactive | inactive | > 63 | > 63 | inactive | > 63 | inactive | inactive
O=c1c2ccccc2nc(-c2ccc(OS(=O)(=O)O)cc2)n1CCCCCCn1c(-c2ccc(OS(=O)(=O)O)cc2)nc2ccccc2c1=O | 87 | > 63 | inactive | inactive | > 63 | 34 | > 63 | > 63 | inactive | inactive | > 63 | > 63 | inactive | > 63 | inactive | inactive
O=c1c2ccccc2nc(-c2ccc(OS(=O)(=O)O)cc2)n1Cc1ccccc1Cn1c(-c2ccc(OS(=O)(=O)O)cc2)nc2ccccc2c1=O | 87 | > 63 | inactive | inactive | > 63 | 57 | > 63 | > 63 | inactive | inactive | > 63 | > 63 | inactive | > 63 | inactive | inactive
O=c1c2ccccc2nc(-c2ccc(OS(=O)(=O)O)cc2)n1CCCCCCCCCCCn1cc(Cn2c(-c3ccc(OS(=O)(=O)O)cc3)nc3ccccc3c2=O)nn1 | 98 | > 63 | inactive | inactive | > 63 | 30 | > 63 | > 63 | inactive | inactive | > 63 | > 63 | inactive | > 63 | inactive | inactive
O=c1c2ccccc2nc(-c2ccc(OS(=O)(=O)O)cc2)n1CCCCCCCCCCn1cc(Cn2c(-c3ccc(OS(=O)(=O)O)cc3)nc3ccccc3c2=O)nn1 | 112 | > 63 | inactive | inactive | > 63 | 22 | > 63 | > 63 | inactive | inactive | > 63 | > 63 | inactive | > 63 | inactive | inactive
O=c1c2ccccc2nc(-c2cccc(OS(=O)(=O)O)c2)n1Cc1ccc(Cn2c(-c3cccc(OS(=O)(=O)O)c3)nc3ccccc3c2=O)cc1 | 100 | > 63 | inactive | inactive | > 63 | 248 | > 63 | > 63 | inactive | inactive | > 63 | > 63 | inactive | > 63 | inactive | inactive
O=c1c(OS(=O)(=O)O)c(-c2ccc(OS(=O)(=O)O)c(OS(=O)(=O)O)c2)oc2cc(OS(=O)(=O)O)cc(OCc3cn(CCCCCCCn4c(-c5ccc(OS(=O)(=O)O)cc5)nc5ccccc5c4=O)nn3)c12 |  |  | inactive | inactive |  | 139 |  |  | inactive | inactive |  |  | inactive |  | inactive | inactive
O=c1c(OS(=O)(=O)O)c(-c2ccc(OS(=O)(=O)O)c(OS(=O)(=O)O)c2)oc2cc(OS(=O)(=O)O)cc(OCc3cn(CCCCCCCCCn4c(-c5ccc(OS(=O)(=O)O)cc5)nc5ccccc5c4=O)nn3)c12 |  |  | inactive | inactive |  | 37 |  |  | inactive | inactive |  |  | inactive |  | inactive | inactive
O=c1c(OS(=O)(=O)O)c(-c2ccc(OS(=O)(=O)O)c(OS(=O)(=O)O)c2)oc2cc(OS(=O)(=O)O)cc(OCc3cn(CCCCCCCCn4c(-c5ccc(OS(=O)(=O)O)cc5)nc5ccccc5c4=O)nn3)c12 |  |  | inactive | inactive |  | 133 |  |  | inactive | inactive |  |  | inactive |  | inactive | inactive
O=c1c(OS(=O)(=O)O)c(-c2ccc(OS(=O)(=O)O)c(OS(=O)(=O)O)c2)oc2cc(OS(=O)(=O)O)cc(OCc3cn(CCCCCCCCCCn4c(-c5ccc(OS(=O)(=O)O)cc5)nc5ccccc5c4=O)nn3)c12 |  |  | inactive | inactive |  | 51 |  |  | inactive | inactive |  |  | inactive |  | inactive | inactive
